Data set [1] has as its system Rattus norvegicus. The experiment in a line: Antinociceptive activity in Sprague-Dawley rat mononeuropathy pain model assessed as increase in injured paw pressure at 30 mg/kg, po after 15 mins by paw pressure test relative to non-treated control. The format is functional. The procedure, abridged: (§1)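 Chronic constriction injury: loose ligatures placed on the common sciatic nerve under chloral hydrate; contralateral sham dissection. Tested 14 days after surgery. Paw pressure applied at 32 g/s; threshold taken as the force causing the first struggle; cut-off 250 g; pretest outliers (<40 g or >75 g) excluded. Oral dosing in 10 ml/kg; read at 15, 30 and 45 min; compared with a CMC-treated group.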

The test system of data set [2] is Rattus norvegicus. Kind of data set: Antinociceptive activity in Sprague-Dawley rat mononeuropathy pain model assessed as increase in injured paw pressure at 30 mg/kg, po after 45 mins by paw pressure test relative to non-treated control. The format is functional. The procedure, abridged: as §1
In data set [3] the test system is Rattus norvegicus. The experiment in a line: Toxicity in Sprague-Dawley rat mononeuropathy pain model assessed as effect on contralateral paw pressure at 30 mg/kg, po after 30 mins by paw pressure test. Details: dose 30 mg/kg, route oral. Particulars: in vivo, 0.5 h. It is filed as organism-based. The procedure, abridged: (§2)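 Same sciatic-ligation rat model, 14 days after surgery. Threshold measured on the non-operated contralateral hind paw by analgesimeter at 32 g/s; first-struggle endpoint; 250 g cut-off; pretest rats outside 40–75 g rejected. Compound given po in 10 ml/kg; readings at 15, 30 and 45 min.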

Data set [4] has as its system Rattus norvegicus. Kind of data set: Antinociceptive activity in Sprague-Dawley rat mononeuropathy pain model assessed as increase in injured paw pressure at 30 mg/kg, po after 30 mins by paw pressure test relative to non-treated control. The format is functional. The procedure, abridged:
as §1

The test system of data set [5] is Rattus norvegicus. Kind of data set: Toxicity in Sprague-Dawley rat mononeuropathy pain model assessed as effect on contralateral paw pressure at 30 mg/kg, po after 45 mins by paw pressure test. The format is organism-based. Set-up: dose 30 mg/kg, route oral. Particulars: in vivo, 0.75 h. The procedure, abridged:
as §2

Data set [6] concerns Rattus norvegicus. Kind of data set: Toxicity in Sprague-Dawley rat mononeuropathy pain model assessed as effect on contralateral paw pressure at 30 mg/kg, po after 15 mins by paw pressure test. It is filed as organism-based. Set-up: dose 30 mg/kg, route oral. Particulars: in vivo, 0.25 h. The procedure, abridged:
as §2

Data set [7] is filed under the species Bos taurus. Kind of data set: Displacement of [3H]Ro151788 from GABA(A)/BzR in bovine cerebral cortex membrane at 10 uM. It is filed as cell membranes. In outline:
(§3)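 Bovine cerebral cortex membranes in 50 mM Tris-citrate pH 7.4; [3H]flumazenil displacement. Compounds first tested at a fixed 10 µM; Ki determined only when inhibition exceeded 80%, using at least six concentrations. Five experiments run in triplicate; IC50 obtained by iterative curve fitting and converted to Ki with the Cheng–Prusoff equation.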
Background: In a radioligand displacement assay an active substance lowers the binding of a labelled ligand.

Data set [8] in a line: Displacement of [3H]Ro151788 from GABA(A)/BzR in bovine cerebral cortex membrane. The format is cell membranes, Bos taurus. The procedure, abridged: as §3
Data set [9] relates to Mus musculus. The experiment in a line: Anxiolytic activity in ip dosed Swiss albino mouse pain model after 30 mins by light/dark box test in presence of flumazenil. The format is functional, organism-based. The procedure, abridged: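 Light/dark box test in male Swiss albino mice, with drug given 30 min before testing and flumazenil 100 mg/kg i.p. co-administered before the test. Read-outs were transfers between compartments and time in the lit side. Results are means ± SEM of 8 mice.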

For data set [10], the system named is Mus musculus. Kind of data set: Anxiolytic activity in ip dosed Swiss albino mouse pain model after 30 mins by light/dark box test. The format is functional, organism-based. In outline:
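Male Swiss albino mice were tested in a light/dark box 30 min after dosing. Read-outs were transfers between compartments and time spent in the illuminated side. Dose volume was 10 ml/kg. Results are means ± SEM of 8 mice.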

Each structure is given as a SMILES string. Activity calls are given as the source filed them. Bounds are passed on as bounds.

Turning to `[O-][n+]1nc2c(I)cnn2c2cc(OCc3ccccc3)ccc21`, the Activity in data set [1] turned out to be 37.1 g; in [2], 36.4 g; in data set [3] it was 59.2 g; in data set [4], 46.5 g; in data set [5] it was 65.1 g; in data set [6] it was 62.7 g.

Turning to `Cc1cnn2c1n[n+]([O-])c1ccc(Cl)cc12`, the inhibition in [7] is above 80%. For the same compound, in data set [8], the affinity corresponds to a Ki of 400 nM.

In turn, `[O-][n+]1nc2c(I)cnn2c2cc(NCCc3ccccc3)ccc21` displayed an inhibition in data set [7] above 80%. In [8], affinity was put at a Ki of 14.7 nM.

Consider `CN1C(=O)CN=C(c2ccccc2)c2cc(Cl)ccc21`, for which the outcome in data set [9] was inactive. In addition, in data set [10], the result was Active.

`COc1ccccc1CNc1ccc2c(c1)n1ncc(C)c1n[n+]2[O-]` showed an inhibition in data set [7] above 80%. Moreover, the affinity in data set [8] corresponds to a Ki of 0.78 nM.

Turning to `[O-][n+]1nc2c(I)cnn2c2cc(NCc3ccc(Cl)cc3)ccc21`, in data set [7], the inhibition was above 80%. In data set [8], affinity was put at a Ki of 2.44 nM.

For the compound `O=C(c1cccs1)c1cnn2c1n[n+]([O-])c1ccc(Oc3ccccc3)cc12`, the Activity stood at 37.7 g in data set [1]; 43.2 g in [2]; 57.8 g in data set [3]; 38.4 g in data set [4]; 61.2 g in [5]; 60.6 g in data set [6].

In data set [7], `COc1ccccc1COc1ccc2c(c1)n1ncc(C)c1n[n+]2[O-]` displayed an inhibition above 80%. This compound also showed an inhibition constant Ki in data set [8] of 3.02 nM.

What is called inhibition is how much of the control response was suppressed. Low readings indicate a weak effect, high ones a strong effect. A word on the Ki: it is a measure of affinity in units of concentration, obtained from inhibition or displacement.

The values above are taken from ChEMBL document CHEMBL2176871, “Development of ligands at γ-aminobutyrric acid type A (GABAA) receptor subtype as new agents for pain relief” (Bioorg Med Chem, 2011).
